Experimental data from ChEMBL document CHEMBL5247575 (J Med Chem, 2018).

Legend:
[1] = Binding affinity to bacteria ADC-7 assessed as dissociation constant
[2] = system: Escherichia coli; assay: Synergistic antibacterial activity against Escherichia coli DH10B transfected with pBR322-catI-KPC-2 assessed as cefepime MIC at 4 ug/ml by broth microdilution method; format: functional; settings: dose 4 µg/ml
How it was run: (§1)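 Broth microdilution per CLSI guidelines, using custom frozen panels. […] Each partner drug was also tested alone. MICs were run in triplicate and the modal value is reported.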

[3] = system: Escherichia coli; assay: Synergistic antibacterial activity against Escherichia coli DH10B transfected with pBC SK (-) KPC-3 assessed as cefepime MIC at 4 ug/ml by broth microdilution method; format: functional; settings: dose 4 µg/ml
[4] = system: Escherichia coli; assay: Synergistic antibacterial activity against Escherichia coli DH10B transfected with pBC SK (-) OXA-48 assessed as cefepime MIC at 4 ug/ml by broth microdilution method; format: functional; settings: dose 4 µg/ml; how it was run: as §1
[5] = system: Klebsiella pneumoniae; assay: Synergistic antibacterial activity against Klebsiella pneumoniae 1315/2198 producing KPC-3 assessed as cefepime MIC at 4 ug/ml by broth microdilution method; format: functional; settings: dose 4 µg/ml; how it was run: as §1
[6] = system: Klebsiella pneumoniae; assay: Synergistic antibacterial activity against Klebsiella pneumoniae 1398/2291 producing KPC-3 assessed as cefepime MIC at 4 ug/ml by broth microdilution method; format: functional; settings: dose 4 µg/ml; how it was run: as §1
[7] = system: Klebsiella pneumoniae; assay: Synergistic antibacterial activity against Klebsiella pneumoniae 11978 producing OXA-48 assessed as cefepime MIC at 4 ug/ml by broth microdilution method; format: functional; settings: dose 4 µg/ml; how it was run: as §1
[8] = system: Pseudomonas aeruginosa; assay: Synergistic antibacterial activity against Pseudomonas aeruginosa 795 assessed as cefepime MIC at 4 ug/ml by broth microdilution method; format: functional; settings: dose 4 µg/ml
[9] = system: Acinetobacter baumannii; assay: Synergistic antibacterial activity against Acinetobacter baumannii PR323 producing OXA-24/40 assessed as cefepime MIC at 4 ug/ml by broth microdilution method; format: functional; settings: dose 4 µg/ml
[10] = system: Acinetobacter baumannii; assay: Synergistic antibacterial activity against Acinetobacter baumannii PR359 producing OXA-23 assessed as cefepime MIC at 4 ug/ml by broth microdilution method; format: functional; settings: dose 4 µg/ml
[11] = system: Acinetobacter baumannii; assay: Synergistic antibacterial activity against Acinetobacter baumannii PR381 producing OXA-24/40 assessed as cefepime MIC at 4 ug/ml by broth microdilution method; format: functional; settings: dose 4 µg/ml
[12] = system: Acinetobacter baumannii; assay: Synergistic antibacterial activity against Acinetobacter baumannii PR474 producing OXA-23/24/40 assessed as cefepime MIC at 4 ug/ml by broth microdilution method; format: functional; settings: dose 4 µg/ml
[13] = system: Acinetobacter baumannii; assay: Synergistic antibacterial activity against Acinetobacter baumannii PR476 producing OXA-24/40 assessed as cefepime MIC at 4 ug/ml by broth microdilution method; format: functional; settings: dose 4 µg/ml
[14] = system: Acinetobacter baumannii; assay: Synergistic antibacterial activity against ADC deleted Acinetobacter baumannii transfected with pWH1266 producing OXA-24/40 assessed as cefepime MIC at 4 ug/ml by broth microdilution method; format: functional; settings: dose 4 µg/ml
[15] = system: Acinetobacter baumannii; assay: Synergistic antibacterial activity against ADC deleted Acinetobacter baumannii assessed as cefepime MIC at 8 ug/ml by broth microdilution method; format: functional; settings: dose 8 µg/ml
[16] = system: Klebsiella pneumoniae; assay: Synergistic antibacterial activity against Klebsiella pneumoniae 1084/1957 producing KPC-3 assessed as cefepime MIC at 8 ug/ml by broth microdilution method; format: functional; settings: dose 8 µg/ml; how it was run: as §1
[17] = system: Acinetobacter baumannii; assay: Synergistic antibacterial activity against Acinetobacter baumannii PR319 producing OXA-23/24/40 assessed as cefepime MIC at 8 ug/ml by broth microdilution method; format: functional; settings: dose 8 µg/ml
[18] = system: Acinetobacter baumannii; assay: Synergistic antibacterial activity against Acinetobacter baumannii PR363 producing OXA-23 assessed as cefepime MIC at 8 ug/ml by broth microdilution method; format: functional; settings: dose 8 µg/ml
[19] = system: Klebsiella pneumoniae; assay: Synergistic antibacterial activity against Klebsiella pneumoniae 1084/1957 producing KPC-3 assessed as meropenem MIC at 4 ug/ml by broth microdilution method; format: functional; settings: dose 4 µg/ml; how it was run: as §1
[20] = system: Klebsiella pneumoniae; assay: Synergistic antibacterial activity against Klebsiella pneumoniae 761/1723 producing KPC-3 assessed as meropenem MIC at 4 ug/ml by broth microdilution method; format: functional; settings: dose 4 µg/ml
[21] = system: Klebsiella pneumoniae; assay: Synergistic antibacterial activity against Klebsiella pneumoniae 972/1910 producing KPC-3 assessed as meropenem MIC at 4 ug/ml by broth microdilution method; format: functional; settings: dose 4 µg/ml
[22] = system: Klebsiella pneumoniae; assay: Synergistic antibacterial activity against Klebsiella pneumoniae 11978 producing OXA-48 assessed as meropenem MIC at 4 ug/ml by broth microdilution method; format: functional; settings: dose 4 µg/ml; how it was run: as §1
[23] = system: Acinetobacter baumannii; assay: Synergistic antibacterial activity against Acinetobacter baumannii PR359 producing OXA-23 assessed as meropenem MIC at 4 ug/ml by broth microdilution method; format: functional; settings: dose 4 µg/ml
[24] = system: Acinetobacter baumannii; assay: Synergistic antibacterial activity against Acinetobacter baumannii PR363 producing OXA-23 assessed as meropenem MIC at 4 ug/ml by broth microdilution method; format: functional; settings: dose 4 µg/ml
[25] = system: Acinetobacter baumannii; assay: Synergistic antibacterial activity against Acinetobacter baumannii PR474 producing OXA-23/24/40 assessed as meropenem MIC at 4 ug/ml by broth microdilution method; format: functional; settings: dose 4 µg/ml
[26] = system: Acinetobacter baumannii; assay: Synergistic antibacterial activity against Acinetobacter baumannii PR476 producing OXA-24/40 assessed as meropenem MIC at 4 ug/ml by broth microdilution method; format: functional; settings: dose 4 µg/ml
[27] = system: Escherichia coli; assay: Synergistic antibacterial activity against Escherichia coli DH10B transfected with pBR322-catI-KPC-2 assessed as meropenem MIC at 8 ug/ml by broth microdilution method; format: functional; settings: dose 8 µg/ml; how it was run: as §1
[28] = system: Escherichia coli; assay: Synergistic antibacterial activity against Escherichia coli DH10B transfected with pBC SK (-) KPC-2 assessed as meropenem MIC at 8 ug/ml by broth microdilution method; format: functional; settings: dose 8 µg/ml
[29] = system: Escherichia coli; assay: Synergistic antibacterial activity against Escherichia coli DH10B transfected with pBC SK (-) OXA-48 assessed as meropenem MIC at 8 ug/ml by broth microdilution method; format: functional; settings: dose 8 µg/ml; how it was run: as §1
[30] = system: Acinetobacter baumannii; assay: Synergistic antibacterial activity against ADC deleted Acinetobacter baumannii transfected with pWH1266 OXA-23 assessed as meropenem MIC at 8 ug/ml by broth microdilution method; format: functional; settings: dose 8 µg/ml
How it was run: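 Broth microdilution per CLSI guidelines in frozen panels. Test compound held at fixed 8 mg/L while the partner β-lactam concentration was increased. Run in triplicate; modal MIC reported.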

[31] = system: Klebsiella pneumoniae; assay: Synergistic antibacterial activity against Klebsiella pneumoniae 1108/1989 producing KPC-3 assessed as meropenem MIC at 8 ug/ml by broth microdilution method; format: functional; settings: dose 8 µg/ml; how it was run: as §1
[32] = system: Klebsiella pneumoniae; assay: Synergistic antibacterial activity against Klebsiella pneumoniae 761/1723 producing KPC-3 assessed as meropenem MIC at 8 ug/ml by broth microdilution method; format: functional; settings: dose 8 µg/ml
[33] = system: Klebsiella pneumoniae; assay: Synergistic antibacterial activity against Klebsiella pneumoniae 1354/2241 producing KPC-3 assessed as meropenem MIC at 8 ug/ml by broth microdilution method; format: functional; settings: dose 8 µg/ml; how it was run: as §1
[34] = system: Klebsiella pneumoniae; assay: Synergistic antibacterial activity against Klebsiella pneumoniae 11978 producing OXA-48 assessed as meropenem MIC at 8 ug/ml by broth microdilution method; format: functional; settings: dose 8 µg/ml; how it was run: as §1
[35] = system: Klebsiella pneumoniae; assay: Synergistic antibacterial activity against Klebsiella pneumoniae CAV 1636 producing OXA-181 assessed as meropenem MIC at 8 ug/ml by broth microdilution method; format: functional; settings: dose 8 µg/ml
[36] = system: Pseudomonas aeruginosa; assay: Synergistic antibacterial activity against Pseudomonas aeruginosa 839 assessed as meropenem MIC at 8 ug/ml by broth microdilution method; format: functional; settings: dose 8 µg/ml
[37] = system: Acinetobacter baumannii; assay: Synergistic antibacterial activity against Acinetobacter baumannii PR323 producing OXA-24/40 assessed as meropenem MIC at 8 ug/ml by broth microdilution method; format: functional; settings: dose 8 µg/ml
[38] = system: Klebsiella pneumoniae; assay: Synergistic antibacterial activity against Klebsiella pneumoniae jefferson 1773 producing OXA-181 assessed as meropenem MIC at 4 ug/ml by broth microdilution method; format: functional; settings: dose 4 µg/ml

Compound	MIC [2] [µg/mL]	MIC [3] [µg/mL]	MIC [4] [µg/mL]	MIC [5] [µg/mL]	MIC [6] [µg/mL]	MIC [7] [µg/mL]	MIC [8] [µg/mL]	MIC [9] [µg/mL]	MIC [10] [µg/mL]	MIC [11] [µg/mL]	MIC [12] [µg/mL]	MIC [13] [µg/mL]	MIC [14] [µg/mL]	MIC [19] [µg/mL]	MIC [20] [µg/mL]	MIC [21] [µg/mL]	MIC [23] [µg/mL]	MIC [24] [µg/mL]	MIC [25] [µg/mL]	MIC [26] [µg/mL]	further results
O=C(NNC(=O)[C@@H]1CC[C@@H]2CN1C(=O)N2OS(=O)(=O)O)[C@@H]1CCCNC1 [ZIDEBACTAM]	≤ 0.12	≤ 0.12	≤ 0.12	≤ 0.12	≤ 0.12	≤ 0.12	16	4	8	16	8	1	16	≤ 0.12	≤ 0.12	≤ 0.12	> 16	> 16	> 16	0.25	Kd [1]: 32 nM; MIC [15]: 0.5 µg/mL; MIC [16]: ≤ 0.12 µg/mL; MIC [17]: > 16 µg/mL; MIC [18]: 8 µg/mL; MIC [22]: ≤ 0.12 µg/mL; MIC [27]: ≤ 0.12 µg/mL; MIC [28]: ≤ 0.12 µg/mL; MIC [29]: ≤ 0.12 µg/mL; MIC [30]: > 16 µg/mL; MIC [31]: ≤ 0.12 µg/mL; MIC [32]: ≤ 0.12 µg/mL; MIC [33]: ≤ 0.12 µg/mL; MIC [34]: ≤ 0.12 µg/mL; MIC [35]: ≤ 0.12 µg/mL; MIC [36]: ≤ 0.12 µg/mL; MIC [37]: > 16 µg/mL
O=C(NNC(=O)[C@@H]1CC[C@@H]2CN1C(=O)N2OS(=O)(=O)O)[C@@H]1CCNC1	≤ 0.12	≤ 0.12	≤ 0.12	≤ 0.12	≤ 0.12	≤ 0.12	0.5	4	8	16	8	1	16	≤ 0.12	≤ 0.12	≤ 0.12	> 16	> 16	> 16	0.25	Kd [1]: 29 nM; MIC [15]: 0.5 µg/mL; MIC [16]: ≤ 0.12 µg/mL; MIC [17]: > 16 µg/mL; MIC [18]: 8 µg/mL; MIC [27]: ≤ 0.12 µg/mL; MIC [28]: ≤ 0.12 µg/mL; MIC [29]: ≤ 0.12 µg/mL; MIC [30]: > 16 µg/mL; MIC [31]: ≤ 0.12 µg/mL; MIC [32]: ≤ 0.12 µg/mL; MIC [33]: ≤ 0.12 µg/mL; MIC [34]: ≤ 0.12 µg/mL; MIC [35]: ≤ 0.12 µg/mL; MIC [36]: ≤ 0.12 µg/mL; MIC [37]: > 16 µg/mL
O.O=C(NC1CCNCC1)[C@@H]1CC[C@@H]2CN1C(=O)N2OS(=O)(=O)O [RELEBACTAM]	≤ 0.12	≤ 0.12	≤ 0.12	0.25	≤ 0.12	2	> 16	> 16	16	> 16	> 16	2	> 16	≤ 0.12	≤ 0.12	≤ 0.12	> 16	> 16	> 16	0.25	MIC [22]: > 16 µg/mL; MIC [38]: 16 µg/mL
NC(=O)[C@@H]1CC[C@@H]2CN1C(=O)N2OS(=O)(=O)[O-].[Na+] [AVIBACTAM SODIUM]	≤ 0.12	≤ 0.12	≤ 0.12	≤ 0.12	≤ 0.12	0.25	> 16	> 16	16	> 16	> 16	2	> 16	≤ 0.12	≤ 0.12	≤ 0.12	> 16	> 16	> 16	0.25	Kd [1]: 90 nM; MIC [22]: 1 µg/mL; MIC [38]: 1 µg/mL
